Reference: ChEMBL document CHEMBL2086379, “Novel pyrimidopyrimidine derivatives for inhibition of cellular proliferation and motility induced by h-prune in breast cancer” (Eur J Med Chem, 2012)
The source made the active and inactive calls. The rule behind the calls is not given here.

How the values were obtained:
[1] = Inhibition of cell proliferation of human MDA-MB-231T cells expressing human-prune assessed as cell index levels at 50 uM measured 24 hrs post dose by xCelligence system based real time cell analysis method (reference value: 1.777 cell index); assay type: functional
Procedure, shortened: (§1)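 Compound or DMSO added once when cell index reached 1.0–1.2 (50–60% confluence). CI read every 5 min for up to 54–56 h at 37 °C, 5% CO2, normalised to time of addition. Compounds at 50 µM (dose-response runs also 100 µM). Two independent experiments; Student's t test.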

Homo sapiens [2] = species: Homo sapiens; assay: Inhibition of cell proliferation of human MDA-MB-231T cells expressing human-prune assessed as cell index levels at 50 uM measured 5 hrs post dose by xCelligence system based real time cell analysis method; assay type: functional; procedure, shortened: as §1
[3] = molecular target: T1, Exopolyphosphatase PRUNE1 (Homo sapiens, UniProt Q86TP1); assay: Inhibition of purified human prune assessed as reduction of cAMP-phosphodiesterase activity by SPA
T1 sequence (Q86TP1 whole entry): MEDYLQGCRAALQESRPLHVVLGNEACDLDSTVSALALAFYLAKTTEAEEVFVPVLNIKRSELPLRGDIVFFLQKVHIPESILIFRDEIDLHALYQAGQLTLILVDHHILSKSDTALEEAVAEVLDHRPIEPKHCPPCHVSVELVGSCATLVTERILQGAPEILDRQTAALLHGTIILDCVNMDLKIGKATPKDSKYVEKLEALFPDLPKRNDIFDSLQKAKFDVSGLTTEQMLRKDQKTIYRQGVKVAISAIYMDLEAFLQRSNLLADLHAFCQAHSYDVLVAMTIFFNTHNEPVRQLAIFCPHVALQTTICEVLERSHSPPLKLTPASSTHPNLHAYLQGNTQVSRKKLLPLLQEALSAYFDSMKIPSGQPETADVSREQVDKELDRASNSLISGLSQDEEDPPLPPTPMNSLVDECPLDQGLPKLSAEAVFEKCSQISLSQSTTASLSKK

Homo sapiens [4] = species: Homo sapiens; assay: Inhibition of cell motility in human MDA-MB-231T cells expressing human-prune at 8 uM by 2D cell migration assay; assay type: functional, cell-based
[5] = molecular target: T2, Exopolyphosphatase PRUNE1 (Homo sapiens) (UniProt Q86TP1); assay: Inhibition of human prune expressed in human MDA-435-c100 cells at 1 uM assessed as reduction of cAMP-phosphodiesterase activity using whole cell protein extracts by SPA; assay type: cell-based
T2 sequence (whole entry): T1 sequence (Q86TP1 whole entry)

[6] = molecular target: T1, Exopolyphosphatase PRUNE1; assay: Inhibition of human prune assessed as reduction of cAMP-phosphodiesterase activity
Homo sapiens [7] = species: Homo sapiens; assay: Inhibition of cell proliferation of human MDA-MB-231T cells expressing human-prune assessed as cell index levels at 50 uM measured 9 to 54 hrs post dose by xCelligence system based real time cell analysis method; assay type: functional; procedure, shortened: as §1

Row | IC50 [3] | inhibition [5] | IC50 [6] | Compound | Activity [1] | inhibition (Homo sapiens [2]) | inhibition (Homo sapiens [4]) | inhibition (Homo sapiens [7])
1 | 210 nM | Active |  | COc1ccc(CNc2nc(N(CCO)CCO)nc3c(NCc4ccc(OC)cc4)nc(N(CCO)CCO)nc23)cc1 | 1.185 | inactive | Active | 
2 |  |  | 780 nM | OCCN(CCO)c1nc(N2CCCCC2)c2nc(N(CCO)CCO)nc(N3CCCCC3)c2n1 [DIPYRIDAMOLE] | 1.472 | inactive | Active | Active
